Test results published in ChEMBL document CHEMBL4145441, “Discovery of N-(5-((5-chloro-4-((2-(isopropylsulfonyl)phenyl)amino)pyrimidin-2-yl)amino)-4-methoxy-2-(4-methyl-1,4-diazepan-1-yl)phenyl)acrylamide (CHMFL-ALK/EGFR-050) as a potent ALK/EGFR dual kinase inhibitor capable of overcoming a variety of ALK/EGFR associated drug resistant mutants in NSCLC” (Eur J Med Chem, 2017).
pIC50: −log10 of the molar value. Calls of active or inactive are those of the source. The rule behind the calls is not given here.

Assays:
NCI-H1975 [1] = assay: Growth inhibition of human NCI-H1975 cells after 72 hrs by CellTiter-Glo assay; assay type: functional; details: NCI-H1975, 72 h
Summary of the method: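 Antiproliferative GI50 against H1975 and H3122 cells; each GI50 value obtained from triplicate testing.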

[2] = target: Epidermal growth factor receptor (Homo sapiens, UniProt P00533, L858R); assay: Inhibition of recombinant human GST-tagged EGFR L858R mutant expressed in Baculovirus expression system using Tyr 4 peptide as substrate after 1 hr in presence of ATP by Z-LYTE assay
Chain of Epidermal growth factor receptor (Homo sapiens, UniProt P00533, L858R) (P00533 25-1210 L858R limits assumed): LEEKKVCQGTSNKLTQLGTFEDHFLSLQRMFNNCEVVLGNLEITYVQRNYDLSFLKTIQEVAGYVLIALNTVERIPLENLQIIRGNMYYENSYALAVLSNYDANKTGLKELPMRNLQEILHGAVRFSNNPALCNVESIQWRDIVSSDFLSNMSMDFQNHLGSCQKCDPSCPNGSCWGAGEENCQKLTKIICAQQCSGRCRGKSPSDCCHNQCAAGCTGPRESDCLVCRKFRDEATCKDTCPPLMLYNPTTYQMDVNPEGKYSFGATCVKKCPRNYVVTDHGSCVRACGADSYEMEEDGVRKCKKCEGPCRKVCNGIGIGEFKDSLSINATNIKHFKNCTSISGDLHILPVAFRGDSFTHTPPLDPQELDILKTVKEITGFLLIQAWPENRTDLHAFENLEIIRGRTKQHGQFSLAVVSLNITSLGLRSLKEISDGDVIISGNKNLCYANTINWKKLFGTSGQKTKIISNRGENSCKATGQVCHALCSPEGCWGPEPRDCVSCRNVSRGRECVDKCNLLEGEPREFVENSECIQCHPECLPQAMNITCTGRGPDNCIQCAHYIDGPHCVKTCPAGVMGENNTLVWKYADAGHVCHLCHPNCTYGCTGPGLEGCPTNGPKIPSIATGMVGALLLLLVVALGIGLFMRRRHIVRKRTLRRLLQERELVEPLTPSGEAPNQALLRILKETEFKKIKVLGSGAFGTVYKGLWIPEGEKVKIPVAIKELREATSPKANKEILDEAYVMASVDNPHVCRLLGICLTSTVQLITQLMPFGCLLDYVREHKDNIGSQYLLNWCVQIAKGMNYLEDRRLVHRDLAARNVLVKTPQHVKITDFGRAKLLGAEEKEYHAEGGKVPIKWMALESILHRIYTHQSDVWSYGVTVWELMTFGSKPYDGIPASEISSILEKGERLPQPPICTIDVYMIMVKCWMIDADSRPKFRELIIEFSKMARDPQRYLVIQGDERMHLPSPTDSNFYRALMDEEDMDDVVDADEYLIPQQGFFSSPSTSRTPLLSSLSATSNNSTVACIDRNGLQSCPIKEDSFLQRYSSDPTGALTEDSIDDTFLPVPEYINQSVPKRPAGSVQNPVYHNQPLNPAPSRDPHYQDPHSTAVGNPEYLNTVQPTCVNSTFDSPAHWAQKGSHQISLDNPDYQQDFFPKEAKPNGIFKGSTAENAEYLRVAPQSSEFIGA

[3] = target: ALK tyrosine kinase receptor (Homo sapiens, UniProt Q9UM73, R1275Q); assay: Inhibition of recombinant human N-terminal GST/His6-fused ALK R1275Q mutant expressed in Sf9 insect cells using Tyr 1 peptide as substrate after 1 hr by Z-LYTE assay
Chain of ALK tyrosine kinase receptor (Homo sapiens, UniProt Q9UM73, R1275Q) (Q9UM73 19-1620 R1275Q limits assumed): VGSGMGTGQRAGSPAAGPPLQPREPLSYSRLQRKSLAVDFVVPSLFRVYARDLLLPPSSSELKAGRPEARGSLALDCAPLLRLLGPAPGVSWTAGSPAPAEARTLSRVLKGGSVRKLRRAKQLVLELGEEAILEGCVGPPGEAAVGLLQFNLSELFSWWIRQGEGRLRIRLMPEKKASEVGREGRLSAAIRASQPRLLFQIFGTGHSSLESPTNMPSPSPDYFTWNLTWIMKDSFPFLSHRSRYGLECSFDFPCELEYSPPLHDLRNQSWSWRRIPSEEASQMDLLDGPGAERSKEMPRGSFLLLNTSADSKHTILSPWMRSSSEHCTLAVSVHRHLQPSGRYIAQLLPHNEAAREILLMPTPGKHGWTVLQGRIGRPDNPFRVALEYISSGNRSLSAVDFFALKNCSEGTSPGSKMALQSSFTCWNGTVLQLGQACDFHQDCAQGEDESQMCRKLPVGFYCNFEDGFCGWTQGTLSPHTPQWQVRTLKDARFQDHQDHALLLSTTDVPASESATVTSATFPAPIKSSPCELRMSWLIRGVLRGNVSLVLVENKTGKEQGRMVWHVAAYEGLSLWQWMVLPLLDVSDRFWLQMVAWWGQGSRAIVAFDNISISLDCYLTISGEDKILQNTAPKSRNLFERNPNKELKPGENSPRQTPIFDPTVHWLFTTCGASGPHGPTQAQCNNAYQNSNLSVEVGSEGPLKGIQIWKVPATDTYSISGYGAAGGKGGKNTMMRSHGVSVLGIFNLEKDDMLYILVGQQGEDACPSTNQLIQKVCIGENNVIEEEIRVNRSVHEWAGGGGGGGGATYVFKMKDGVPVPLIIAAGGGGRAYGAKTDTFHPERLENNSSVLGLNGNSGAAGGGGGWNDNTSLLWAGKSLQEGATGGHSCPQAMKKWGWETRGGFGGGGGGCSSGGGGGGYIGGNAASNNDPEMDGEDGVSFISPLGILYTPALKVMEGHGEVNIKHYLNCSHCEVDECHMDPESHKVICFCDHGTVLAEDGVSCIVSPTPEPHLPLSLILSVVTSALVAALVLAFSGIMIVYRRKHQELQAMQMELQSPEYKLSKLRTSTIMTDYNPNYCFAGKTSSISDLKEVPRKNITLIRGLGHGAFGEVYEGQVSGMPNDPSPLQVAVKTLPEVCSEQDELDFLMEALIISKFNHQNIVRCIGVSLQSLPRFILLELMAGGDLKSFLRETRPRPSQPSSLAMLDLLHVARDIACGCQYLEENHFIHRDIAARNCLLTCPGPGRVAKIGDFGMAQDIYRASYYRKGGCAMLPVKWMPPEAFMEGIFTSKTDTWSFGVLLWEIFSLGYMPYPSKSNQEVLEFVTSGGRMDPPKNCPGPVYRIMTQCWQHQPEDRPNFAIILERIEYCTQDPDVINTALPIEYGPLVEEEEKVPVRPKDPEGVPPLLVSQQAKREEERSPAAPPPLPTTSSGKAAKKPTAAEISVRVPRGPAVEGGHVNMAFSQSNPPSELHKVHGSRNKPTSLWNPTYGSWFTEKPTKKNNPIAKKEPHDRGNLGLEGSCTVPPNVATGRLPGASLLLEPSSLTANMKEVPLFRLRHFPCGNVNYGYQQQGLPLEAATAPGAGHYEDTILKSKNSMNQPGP

[4] = target: ALK tyrosine kinase receptor (Homo sapiens, UniProt Q9UM73, C1156Y); assay: Inhibition of recombinant human N-terminal GST/His6-fused ALK C1156Y mutant expressed in Sf9 insect cells using Tyr 1 peptide as substrate after 1 hr by Z-LYTE assay
Chain of ALK tyrosine kinase receptor (Homo sapiens, UniProt Q9UM73, C1156Y) (Q9UM73 19-1620 C1156Y limits assumed): as the sequence (Q9UM73 19-1620 R1275Q limits assumed) above, with C1138Y, Q1257R counted along it

NCI-H2228 = assay: Antiproliferative activity against human NCI-H2228 cells harboring EML4-fused ALK varian3 after 72 hrs by CellTiter-Glo assay; assay type: functional; details: NCI-H2228, 72 h
[5] = Antiproliferative activity against CHL cells after 72 hrs by CellTiter-Glo assay; assay type: cell-based, Cricetulus griseus; details: chinese hamster
[6] = Oral bioavailability in Sprague-Dawley rat at 10 mg/kg; assay type: ADME, organism-based; details: in vivo
Summary of the method: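 Pharmacokinetics in rats given a single dose either intravenously at 1 mg/kg or orally at 10 mg/kg. Plasma parameters derived include AUC0-t, AUC0-∞, MRT(0-t), Cmax, Tmax, T1/2 and oral F (%).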

[7] = AUC (0 to infinity) in Sprague-Dawley rat at 10 mg/kg, po; assay type: ADME, organism-based; design: dose 10 mg/kg, route oral, time infinity; details: in vivo
Summary of the method: (§1)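 Rats dosed once intravenously at 1 mg/kg or orally at 10 mg/kg. Plasma exposure parameters derived: AUC0-t, AUC0-∞, MRT(0-t), Cmax, Tmax, T1/2 and oral bioavailability (F%). Values reported as mean ± spread.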

[8] = Half life in Sprague-Dawley rat at 10 mg/kg, po; assay type: ADME, organism-based; details: in vivo; summary of the method: as §1
[9] = target: T1, Epidermal growth factor receptor (Homo sapiens, UniProt P00533); assay: Inhibition of EGFR phosphorylation at Y1068 in human NCI-H1975 cells at 30 nM after 4 hrs by immunoblotting method; assay type: cell-based
T1 sequence (P00533 whole entry): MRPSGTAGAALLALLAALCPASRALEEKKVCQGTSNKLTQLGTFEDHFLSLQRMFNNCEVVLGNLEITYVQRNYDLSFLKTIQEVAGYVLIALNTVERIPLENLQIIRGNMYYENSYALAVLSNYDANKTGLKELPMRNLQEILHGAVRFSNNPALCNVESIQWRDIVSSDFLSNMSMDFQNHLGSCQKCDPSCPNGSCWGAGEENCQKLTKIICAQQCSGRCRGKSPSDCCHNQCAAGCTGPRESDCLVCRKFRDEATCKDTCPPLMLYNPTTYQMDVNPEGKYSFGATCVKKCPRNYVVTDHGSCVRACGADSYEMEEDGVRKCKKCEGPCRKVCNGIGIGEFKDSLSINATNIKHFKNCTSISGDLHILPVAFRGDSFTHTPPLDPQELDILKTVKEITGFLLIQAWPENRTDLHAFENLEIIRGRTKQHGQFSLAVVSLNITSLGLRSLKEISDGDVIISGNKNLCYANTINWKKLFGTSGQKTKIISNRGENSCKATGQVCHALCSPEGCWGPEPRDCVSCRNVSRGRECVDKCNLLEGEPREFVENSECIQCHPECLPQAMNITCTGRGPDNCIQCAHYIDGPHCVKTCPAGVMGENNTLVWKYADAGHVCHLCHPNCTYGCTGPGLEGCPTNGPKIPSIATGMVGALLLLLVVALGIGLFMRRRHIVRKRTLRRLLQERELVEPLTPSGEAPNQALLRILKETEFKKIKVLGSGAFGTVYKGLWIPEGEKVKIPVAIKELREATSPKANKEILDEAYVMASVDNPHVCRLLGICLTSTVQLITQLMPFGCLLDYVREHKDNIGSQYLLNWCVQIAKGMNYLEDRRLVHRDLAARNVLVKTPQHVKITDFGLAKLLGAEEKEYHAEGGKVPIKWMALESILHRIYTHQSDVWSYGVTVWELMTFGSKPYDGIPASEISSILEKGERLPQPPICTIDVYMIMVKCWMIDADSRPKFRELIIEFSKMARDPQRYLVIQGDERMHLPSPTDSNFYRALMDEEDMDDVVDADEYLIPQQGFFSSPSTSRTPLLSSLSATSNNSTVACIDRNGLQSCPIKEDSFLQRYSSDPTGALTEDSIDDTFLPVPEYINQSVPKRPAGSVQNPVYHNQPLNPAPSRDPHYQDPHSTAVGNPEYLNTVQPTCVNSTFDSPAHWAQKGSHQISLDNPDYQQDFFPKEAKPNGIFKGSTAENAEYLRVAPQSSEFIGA

[10] = target: T1, Epidermal growth factor receptor; assay: Inhibition of EGFR in human NCI-H1975 cells assessed as inhibition of ERK-1/2 phosphorylation at Thr202/Tyr204 residues at 30 nM after 4 hrs by immunoblotting method; assay type: cell-based
[11] = target: T1, Epidermal growth factor receptor; assay: Inhibition of EGFR phosphorylation at Y1068 in human A549 cells at 300 nM after 4 hrs by immunoblotting method; assay type: cell-based
[12] = target: T1, Epidermal growth factor receptor; assay: Inhibition of EGFR in human A549 cells assessed as reduction in EGF-induced STAT3 phosphorylation at Tyr705 residue up to 3 uM after 4 hrs by immunoblotting method; assay type: cell-based
[13] = target: T2, ALK tyrosine kinase receptor (Homo sapiens, UniProt Q9UM73); assay: Inhibition of ALK phosphorylation at Tyr1604 residue in human NCI-H3122 cells harboring EML4-fused ALK at 100 nM after 2 hrs by immunoblot method; assay type: cell-based
T2 sequence (Q9UM73 19-1620 limits assumed): as the sequence (Q9UM73 19-1620 R1275Q limits assumed) above, with Q1257R counted along it

[14] = target: T2, ALK tyrosine kinase receptor; assay: Inhibition of ALK in human NCI-H3122 cells harboring EML4-fused ALK assessed as reduction in ALK-induced ERK phosphorylation at Thr202/Tyr204 residues up to 3 uM after 2 hrs by immunoblot method; assay type: cell-based
NCI-H3122 [15] = assay: Cell cycle arrest in human NCI-H3122 cells assessed as accumulation at G0/G1 phase at 0.03 to 0.3 uM after 24 hrs by propidium iodide/RNase staining-based flow cytometry; assay type: functional
NCI-H3122 [16] = assay: Induction of apoptosis in human NCI-H3122 cells assessed as increase in cleaved PARP expression level at 300 nM after 24 hrs by Western blot method; assay type: functional, cell-based
NCI-H3122 [17] = assay: Antitumor activity against human NCI-H3122 cells xenografted in po dosed nu/nu mouse assessed as tumor growth inhibition administered for 28 days; assay type: functional, organism-based
NCI-H3122 [18] = assay: Induction of apoptosis in human NCI-H3122 cells xenografted in po dosed nu/nu mouse administered for 28 days by DAB-chromogen-based TUNEL assay; assay type: functional, organism-based
Homo sapiens [19] = organism: Homo sapiens; assay: Selectivity index, ratio of IC50 for recombinant human wild-type His-tagged EGFR to IC50 for recombinant human GST-tagged EGFR L858R/T790M mutant
Homo sapiens [20] = organism: Homo sapiens; assay: Selectivity index, ratio of IC50 for recombinant human wild-type His-tagged EGFR to IC50 for recombinant human GST-tagged EGFR T790M mutant
Homo sapiens [21] = organism: Homo sapiens; assay: Selectivity ratio of GI50 for inhibition of TEL-fused EGFR C797S mutant (unknown origin) expressed in mouse BAF3 cells assessed as decrease in cell proliferation to GI50 for TEL-fused EGFR (unknown origin) expressed in mouse BAF3 cells assessed as decrease in cell proliferation; assay type: cell-based
[22] = system: ALK tyrosine kinase receptor (Homo sapiens), Q9UM73 [F1174L]
NCI-H1975 [23] = assay: Antitumor activity against human NCI-H1975 cells xenografted in nu/nu mouse assessed as tumor weight at 10 mg/kg, po qd administered for 21 days (reference value: 6.05g)

## C=CC(=O)Nc1cc(Nc2ncc(Cl)c(Nc3ccccc3S(=O)(=O)C(C)C)n2)c(OC)cc1N1CCCN(C)CC1
NCI-H1975 [1]
  GI50: 0.015 µM
[2]
  pIC50: 7.08
[3]
  pIC50: 9.09
[4]
  pIC50: 9.00
NCI-H2228
  GI50: 0.028 µM
[5]
  GI50 at 72 h: 3.5 µM
[6]
  bioavailability: 16.1%
[7]
  AUC(0-inf): 1.3 µg·h/mL
[8]
  half-life: 1.75 h
[9]
  inhibition: Active
[10]
  inhibition: Active
[11]
  inhibition: Active
[12]
  inhibition: inactive
[13]
  inhibition: Active
[14]
  inhibition: Active
NCI-H3122 [15]
  Activity: Active
NCI-H3122 [16]
  Activity: Active
NCI-H3122 [17]
  TGI: Dose-dependent effect
NCI-H3122 [18]
  Activity: Dose-dependent effect
Homo sapiens [19]
  Ratio IC50: 20 to 30
Homo sapiens [20]
  Ratio IC50: 20 to 30
Homo sapiens [21]
  RatioGI50: 15
[22]
  GI50: 0.029 µM
NCI-H1975 [23]
  Activity: 1.58 g
